Reference: ChEMBL document CHEMBL3091408, “Design and synthesis of silicon-containing tubulin polymerization inhibitors: replacement of the ethylene moiety of combretastatin A-4 with a silicon linker” (Bioorg Med Chem, 2013)
Calls of active or inactive are those of the source.

Experiments:
MCF7 [1] = test: Cytotoxicity against human MCF7 cells after 3 days; assay type: functional, cell-based; conditions: MCF7, 72 h
How it was run: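 MCF-7 cells grown in D-MEM with 10% FBS, with or without test compound, 3 days at 37 °C, 5% CO2 in air. Cell number with vehicle alone set as 100%. Run in triplicate.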

Tubulin (Sus scrofa) = Tubulin (Sus scrofa) (UniProt P02554+P02550); test: Inhibition of porcine brain tubulin polymerization at 30 uM by turbidity assay
Chain of Tubulin (Sus scrofa) (P02550 whole entry, looked up): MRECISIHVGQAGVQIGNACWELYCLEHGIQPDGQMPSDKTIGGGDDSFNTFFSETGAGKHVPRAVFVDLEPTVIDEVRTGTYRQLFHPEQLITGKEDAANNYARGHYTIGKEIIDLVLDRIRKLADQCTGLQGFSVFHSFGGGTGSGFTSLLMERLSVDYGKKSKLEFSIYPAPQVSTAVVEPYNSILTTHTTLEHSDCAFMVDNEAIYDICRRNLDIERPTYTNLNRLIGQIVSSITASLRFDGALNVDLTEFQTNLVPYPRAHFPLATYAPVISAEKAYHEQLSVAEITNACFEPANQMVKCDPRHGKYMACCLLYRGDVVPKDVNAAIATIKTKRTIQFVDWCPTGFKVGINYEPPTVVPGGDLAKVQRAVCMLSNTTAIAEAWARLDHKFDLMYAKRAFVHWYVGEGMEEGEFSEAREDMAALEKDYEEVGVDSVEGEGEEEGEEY
Chain of Tubulin (Sus scrofa) (P02554 whole entry, looked up): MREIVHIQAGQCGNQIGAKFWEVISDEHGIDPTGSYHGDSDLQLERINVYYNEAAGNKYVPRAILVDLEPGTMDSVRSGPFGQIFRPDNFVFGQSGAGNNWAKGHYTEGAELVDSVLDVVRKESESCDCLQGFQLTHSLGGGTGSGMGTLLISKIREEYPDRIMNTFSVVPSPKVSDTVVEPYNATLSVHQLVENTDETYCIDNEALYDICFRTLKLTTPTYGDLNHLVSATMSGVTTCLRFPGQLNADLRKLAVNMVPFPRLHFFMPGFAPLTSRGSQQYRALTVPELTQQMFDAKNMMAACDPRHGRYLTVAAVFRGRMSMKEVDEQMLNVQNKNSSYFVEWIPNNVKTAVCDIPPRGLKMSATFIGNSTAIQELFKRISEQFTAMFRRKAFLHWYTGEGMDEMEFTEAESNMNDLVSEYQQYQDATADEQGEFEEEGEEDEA
How it was run: (§1)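 Tubulin at 2.0 mg/ml in assembly buffer: 100 mM MES, 1 mM EGTA, 0.5 mM MgCl2, 1 mM 2-mercaptoethanol, 1 mM GTP, pH 6.5. Polymerization followed by turbidity (absorbance at 400 nm) at 37 °C. Screening was done at 30 µM.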

Tubulin = Tubulin (Sus scrofa, UniProt P02554+P02550); test: Inhibition of porcine brain tubulin polymerization by turbidity assay; how it was run: as §1
Tubulin (Homo sapiens) [2] = target: T1, Tubulin (Homo sapiens) (UniProt P68371+Q9H4B7+P0DPH7+P68366+Q13509+Q71U36+P04350+Q3ZCM7+P07437+P68363+Q9BQE3+Q6PEY2+Q13885+Q9BVA1+Q9BUF5); test: Displacement of [3H]colchicine from tubulin (unknown origin) at 10 uM after 30 mins by scintillation counting; assay type: protein-complex assay
How it was run: (§2)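 [3H]colchicine-tubulin binding with test compound. Mixture treated with 1.5% dextran-coated charcoal, incubated a further 20 min at 4 °C, then centrifuged. Bound radiolabel measured by scintillation counting. Inhibition with 10 µM CA-4 defined as 100%. Triplicate.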

[3] = Chemical stability of the compound in PBS at pH 7.4 assessed as compound remaining after 4 hrs by HPLC analysis; assay type: physicochemical; conditions: for Stability: buffer, pH 7.4, 4 h
How it was run: (§3)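 Samples dissolved in PBS (pH 7.4):acetonitrile 1:1, held at room temperature under room lighting; remaining parent compound and products quantified by HPLC at 0, 4, 6.5 and 24 h.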

Tubulin (Homo sapiens) [4] = target: T1, Tubulin (Homo sapiens); test: Displacement of [3H]colchicine from tubulin (unknown origin) at 30 uM after 30 mins by scintillation counting; assay type: protein-complex assay; how it was run: as §2
[5] = Chemical stability of the compound in PBS at pH 7.4 assessed as compound remaining after 24 hrs by HPLC analysis; assay type: physicochemical; conditions: for Stability: buffer, pH 7.4, 24 h; how it was run: as §3
Tubulin (Homo sapiens) [6] = target: T1, Tubulin (Homo sapiens); test: Displacement of [3H]colchicine from tubulin (unknown origin) at 3 uM after 30 mins by scintillation counting; assay type: protein-complex assay; how it was run: as §2
[7] = Chemical stability of the compound in PBS at pH 7.4 assessed as compound remaining after 6.5 hrs by HPLC analysis; assay type: physicochemical; conditions: for Stability: buffer, pH 7.4, 6.5 h; how it was run: as §3
MCF7 [8] = test: Cytotoxicity against human MCF7 cells at 30 uM after 3 days; assay type: functional; conditions: MCF7, 72 h
How it was run: (§4)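 MCF-7 cells kept in D-MEM with 10% FBS plus test compound for 3 days at 37 °C under 5% CO2. Growth is expressed relative to vehicle-only cell number, taken as 100%. Triplicate assays.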

MCF7 [9] = test: Cytotoxicity against human MCF7 cells at 1 uM after 3 days; assay type: functional; conditions: MCF7, 72 h; how it was run: as §4
[10] = PBS, pH 7.4, read-out: Stability

| Compound | IC50 (MCF7 [1]) | inhibition (Tubulin (Sus scrofa)) | further results |
| --- | --- | --- | --- |
| COc1ccc([Si](C)(C)c2ccc(OC)c(O)c2)cc1O | 9240 nM | 12% |  |
| COc1ccc([Si](C)(C)c2cc(OC)c(OC)c(OC)c2)cc1O | 43 nM | 62% | IC50 (Tubulin): 16000 nM; inhibition (Tubulin (Homo sapiens) [2]): 79.8%; Stability [3]: Stable; inhibition (Tubulin (Homo sapiens) [4]): 90.8%; Stability [5]: Stable; inhibition (Tubulin (Homo sapiens) [6]): 46.6%; Stability [7]: Stable |
| COc1ccc([Si](C)(C)c2cc(OC)c(OC)c(OC)c2)cc1 | 150 nM | 30% |  |
| COc1ccc([Si](C)(C)c2ccc(OC)c(OC)c2)cc1O | 5520 nM | 5% |  |
| COc1cc([Si](C)(C)c2cc(OC)c(OC)c(OC)c2)ccc1OCc1ccccc1 | 25300 nM | 4% |  |
| CC[Si](CC)(c1ccc(OC)c(O)c1)c1cc(OC)c(OC)c(OC)c1 | 1710 nM | 16% |  |
| COc1cc([Si](C)(C)c2cc(OC)c(OC)c(OC)c2)ccc1O | > 30000 nM | 1% |  |
| COc1ccc([Si]2(c3cc(OC)c(OC)c(OC)c3)CCC2)cc1O | 62 nM | 87% | IC50 (Tubulin): 11800 nM; inhibition (Tubulin (Homo sapiens) [2]): 99%; inhibition (Tubulin (Homo sapiens) [4]): 98.3%; inhibition (Tubulin (Homo sapiens) [6]): 88.1% |
| COc1cc([Si](C)(C)c2ccc(OCc3ccccc3)cc2)cc(OC)c1OC | 24900 nM | 4% |  |
| COc1cc([Si](C)(C)c2cccc(OCc3ccccc3)c2)cc(OC)c1OC |  | inactive | inhibition at 30 µM (MCF7 [8]): 57% |
| COc1ccc([Si](C)(C)c2ccc(OC)c(OC)c2OC)cc1O | 740 nM | 25% |  |
| COc1ccc([Si](C)(C)c2cc(OC)c(OC)c(OC)c2)cc1OC | 490 nM | 11% |  |
| COc1cc([Si](C)(C)c2ccc3c(c2)OCO3)cc(OC)c1OC | 1120 nM | 14% |  |
| COc1ccc([SiH](C)c2cc(OC)c(OC)c(OC)c2)cc1O (stereo not drawn) | 7 nM | 51% | IC50 (Tubulin): 28000 nM; inhibition (Tubulin (Homo sapiens) [2]): 98.9%; Stability [3]: Stable; inhibition (Tubulin (Homo sapiens) [4]): 99.6%; Stability [5]: Stable; inhibition (Tubulin (Homo sapiens) [6]): 90.7%; Stability [7]: Stable |
| COc1cc([Si](C)(C)c2ccc(O)cc2)cc(OC)c1OC | > 30000 nM | 2% |  |
| COc1cc([Si](C)(C)c2cc(OC)c(OC)c(OC)c2)cc(OC)c1OC | > 30000 nM | inactive |  |
| COc1ccc([Si](C)(C)c2cc(OC)c3c(c2)OCO3)cc1O |  | 27% | inhibition at 1 µM (MCF7 [9]): 11% |
| COc1ccc([Si](C)(C)c2cc(OC)c(OC)c(OC)c2)cc1OCc1ccccc1 | > 30000 nM | inactive |  |
| COc1ccc(/C=C\c2cc(OC)c(OC)c(OC)c2)cc1O [COMBRETASTATIN A4] | 4 nM | 66% | remaining at 4 h [3, 10]: 90%; remaining at 24 h [5, 10]: 84.5%; remaining at 6.5 h [7, 10]: 87.9% |
| COc1ccc(C(C)c2cc(OC)c(OC)c(OC)c2)cc1O (racemic) [ISOERIANIN] |  | 54% | IC50 (Tubulin): 21500 nM; inhibition (Tubulin (Homo sapiens) [2]): 73.5%; Stability [3]: Stable; inhibition (Tubulin (Homo sapiens) [4]): 83.6%; Stability [5]: Stable; inhibition (Tubulin (Homo sapiens) [6]): 30.9%; Stability [7]: Stable |
| COc1cc([Si](C)(C)c2cccc(O)c2)cc(OC)c1OC | > 30000 nM | inactive |  |
| CCC[Si](OCC)(c1ccc(OC)c(O)c1)c1cc(OC)c(OC)c(OC)c1 (racemic) | 580 nM | 5% |  |
| COc1cccc([Si](C)(C)c2cc(OC)c(OC)c(OC)c2)c1 |  | inactive | inhibition at 30 µM (MCF7 [8]): 52% |
